Measured values as given in ChEMBL document CHEMBL1152148, “Exploring 8-benzyl pteridine-6,7-diones as inhibitors of glutamate racemase (MurI) in gram-positive bacteria” (Bioorg Med Chem Lett, 2008).
Values after ≈ are worked out from the molar mass of the structure shown.

How the values were obtained:
Glutamate racemase = target: T1, Glutamate racemase (Enterococcus faecalis (strain ATCC 700802 / V583), UniProt Q836J0); test: Inhibition of Enterococcus faecalis murI assessed as effect on conversion of D-glutamate to L-glutamate at pH 8.0 by HPLC
T1 sequence (Q836J0 whole entry): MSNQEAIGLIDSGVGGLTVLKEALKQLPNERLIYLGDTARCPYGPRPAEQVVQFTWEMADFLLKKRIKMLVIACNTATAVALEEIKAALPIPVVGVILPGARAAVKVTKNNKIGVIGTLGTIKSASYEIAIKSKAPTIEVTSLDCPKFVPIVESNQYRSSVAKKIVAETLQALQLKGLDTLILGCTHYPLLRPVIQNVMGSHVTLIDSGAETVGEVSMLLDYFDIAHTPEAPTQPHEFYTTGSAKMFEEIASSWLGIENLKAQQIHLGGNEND
Procedure, shortened: (§1)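 IC50 determined against the MurI isozyme at pH 8 in Tris buffer containing polyethylene glycol, dithiothreitol and D-glutamate substrate. Conversion of D- to L-glutamate was followed by HPLC, with chiral separation of the glutamate enantiomers on a D-penicillamine column.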

Staphylococcus aureus = test: Antibacterial activity against Staphylococcus aureus by NCCLS method; format: functional
[1] = Inhibition of Staphylococcus aureus murI assessed as effect on conversion of D-glutamate to L-glutamate at pH 8.0 by HPLC; procedure, shortened: as §1
[2] = Solubility in Tris buffer at pH 8.0 by nephelometry; format: physicochemical
Procedure, shortened: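 Solubility was determined by nephelometry in the assay medium.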

[3] = Inhibition of Enterococcus faecium murI assessed as effect on conversion of D-glutamate to L-glutamate at pH 8.0 by HPLC

What does the source list for CCCCSc1nc(N)c2[nH]c(=O)c(=O)n(Cc3ccc(Cl)c(Cl)c3)c2n1?
IC50 (Glutamate racemase): 0.65 µM; MIC (Staphylococcus aureus): > 64 µg/mL; IC50 [1]: < 1.5 µM; solubility kinetic [2]: 3.1 µM (≈ 1.32 µg/mL)

With Nc1nc(SCCc2ccccc2)nc2c1[nH]c(=O)c(=O)n2Cc1ccccc1 as the compound, how does the IC50 (Glutamate racemase) read?
Its IC50 is 50 µM.

What about the IC50 [1] of the same compound?
Its IC50 is 11 µM.

And the solubility kinetic [2]?
The solubility kinetic was 3 µM (≈ 1.22 µg/mL).

Which results are given for CCCCSc1nc(N)c2[nH]c(=O)c(=O)n(CCCC)c2n1?
IC50 (Glutamate racemase): 11 µM; MIC (Staphylococcus aureus): > 64 µg/mL; solubility kinetic [2]: 25 µM (≈ 8.09 µg/mL)

What does the source list for CCCCSc1nc(N)c2[nH]c(=O)c(=O)n(Cc3cc(OC)cc(OC)c3)c2n1?
IC50 (Glutamate racemase): 1.7 µM; MIC (Staphylococcus aureus): > 64 µg/mL; IC50 [1]: 14 µM; solubility kinetic [2]: 50 µM (≈ 20.9 µg/mL)

With CCCCSc1nc(NCCN2CCOCC2)c2[nH]c(=O)c(=O)n(Cc3ccc(F)cc3)c2n1 as the compound, how does the IC50 (Glutamate racemase) read?
The IC50 was 2.5 µM.

What about the MIC (Staphylococcus aureus) of the same compound?
The MIC was 64 µg/mL (≈ 131 µM).

And the IC50 [1]?
Its IC50 is 25 µM.

And the solubility kinetic [2]?
The solubility kinetic was 50 µM (≈ 24.4 µg/mL).

With CCCCSc1nc(N2CCN(C)CC2)c2[nH]c(=O)c(=O)n(Cc3ccc(F)cc3)c2n1 as the compound, how does the IC50 (Glutamate racemase) read?
Its IC50 is 6.1 µM.

What about the MIC (Staphylococcus aureus) of the same compound?
Its MIC is 16 µg/mL (≈ 34.9 µM).

What about the IC50 [1] of the same compound?
Its IC50 is 21 µM.

What about the solubility kinetic [2] of the same compound?
The solubility kinetic was 25 µM (≈ 11.5 µg/mL).

Which IC50 (Glutamate racemase) does the source give for CCCCSc1nc(N)c2[nH]c(=O)c(=O)n(Cc3ccc(F)cc3)c2n1 here?
The IC50 was 3.5 µM.

What about the MIC (Staphylococcus aureus) of the same compound?
Its MIC is > 64 µg/mL.

And the IC50 [1]?
The IC50 was 5.1 µM.

What about the solubility kinetic [2] of the same compound?
Its solubility kinetic is 32 µM (≈ 12 µg/mL).

For CCCCSc1nc(N)c2[nH]c(=O)c(=O)n(Cc3ccccc3)c2n1, which IC50 (Glutamate racemase) is on record?
The IC50 was 2.4 µM.

What about the MIC (Staphylococcus aureus) of the same compound?
The MIC was > 64 µg/mL.

And the IC50 [1]?
The IC50 was 6.4 µM.

And the solubility kinetic [2]?
Its solubility kinetic is 25 µM (≈ 8.94 µg/mL).

For Nc1nc(SC2CCCC2)nc2c1[nH]c(=O)c(=O)n2Cc1ccccc1, which IC50 (Glutamate racemase) is on record?
The IC50 was 1.9 µM.

What about the MIC (Staphylococcus aureus) of the same compound?
Its MIC is > 64 µg/mL.

And the IC50 [1]?
The IC50 was 52 µM.

What about the solubility kinetic [2] of the same compound?
The solubility kinetic was 12 µM (≈ 4.43 µg/mL).

With Nc1nc(SCc2ccccc2)nc2c1[nH]c(=O)c(=O)n2Cc1ccccc1 as the compound, how does the IC50 (Glutamate racemase) read?
The IC50 was 21 µM.

What about the IC50 [1] of the same compound?
Its IC50 is 7.6 µM.

What about the solubility kinetic [2] of the same compound?
Its solubility kinetic is 3 µM (≈ 1.17 µg/mL).

For CCCCSc1nc(NC)c2[nH]c(=O)c(=O)n(Cc3ccc(F)cc3)c2n1, which IC50 (Glutamate racemase) is on record?
The IC50 was 0.9 µM.

And the MIC (Staphylococcus aureus)?
The MIC was 8 µg/mL (≈ 20.5 µM).

What about the IC50 [1] of the same compound?
The IC50 was 3.8 µM.

What about the solubility kinetic [2] of the same compound?
The solubility kinetic was 25 µM (≈ 9.74 µg/mL).

With CCCCSc1nc(N)c2[nH]c(=O)c(=O)n(Cc3c(F)cccc3F)c2n1 as the compound, how does the IC50 (Glutamate racemase) read?
The IC50 was 1.5 µM.

What about the MIC (Staphylococcus aureus) of the same compound?
The MIC was > 64 µg/mL.

And the IC50 [1]?
Its IC50 is 3.1 µM.

And the solubility kinetic [2]?
Its solubility kinetic is 50 µM (≈ 19.7 µg/mL).

What does the source list for CCCCSc1nc(N)c2ncn(Cc3ccc([N+](=O)[O-])cc3)c2n1?
IC50 (Glutamate racemase): 7 µM; IC50 [1]: > 400 µM; solubility kinetic [2]: 10 µM (≈ 3.58 µg/mL); IC50 [3]: 18 µM

Which results are given for CCCCSc1nc(N2CC(O)C2)c2[nH]c(=O)c(=O)n(Cc3ccc(F)cc3)c2n1?
IC50 (Glutamate racemase): 2.1 µM; MIC (Staphylococcus aureus): > 64 µg/mL; IC50 [1]: 4 µM; solubility kinetic [2]: 1.6 µM (≈ 0.69 µg/mL)

Which IC50 (Glutamate racemase) does the source give for CCCCSc1nc(N(C)C)c2[nH]c(=O)c(=O)n(Cc3ccc(F)cc3)c2n1 here?
Its IC50 is 1.1 µM.

And the MIC (Staphylococcus aureus)?
Its MIC is 4 µg/mL (≈ 9.91 µM).

What about the solubility kinetic [2] of the same compound?
The solubility kinetic was 0.8 µM (≈ 0.323 µg/mL).
